One series relates to Vaccinia virus. Put plainly: microbe, parasite or virus in culture. It is filed as cell-based. The following applies: Orthopoxvirus vaccinia, HEL, read-out: EC50 Vaccinia virus.
In the next series the test system is Reovirus-1. Nature of the series: organism not typed. The format is cell-based. To be noted: Vero, read-out: Antiviral activity EC50 Reovirus-1.
Series [1] has as its system Human embryonic lung cell cultures. Put plainly: Cytotoxicity. It is filed as cell-based. The essentials:
(§1)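 Cell cultures incubated with varying concentrations of test compound, then examined by microscopy. MCC is the lowest concentration that causes a microscopically detectable alteration of normal cell morphology. HEL, Vero and HeLa lines were monitored regularly for mycoplasma and found free of it.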

Series [2] relates to Vesicular stomatitis virus. Nature of the series: microbe, parasite or virus in culture. It is filed as cell-based. The following applies: Vesicular stomatitis virus, HEL, read-out: EC50 Vesicular stomatitis virus.
The next series concerns Vero cell cultures. Nature of the series: Cytotoxicity. It is filed as cell-based. The essentials:
as §1

In a further series the test system is Para-influenza-3 virus. Put plainly: organism not typed. The format is cell-based, parainfluenza-3 virus. The following applies: Vero, read-out: Antiviral activity EC50 Para-influenza-3 virus.
Series [3] deals with Crandell-Rees feline kidney cells. Put plainly: Cytotoxicity. The format is cell-based.
A further series deals with Sindbis virus. Put plainly: microbe, parasite or virus in culture. The following applies: Sindbis virus, Vero, read-out: Antiviral activity EC50 Sindbis virus. It is filed as cell-based.
A short description of the next series: in vitro. To be noted: dog.
In series [4] the test system is Herpes simplex virus-2 (G). Nature of the series: microbe, parasite or virus in culture. It is filed as cell-based, herpes simplex virus type 2. The following applies: Human alphaherpesvirus 2, HEL, read-out: EC50 Herpes simplex virus-2 (G).
The next series has as its system Punta Toro virus. Put plainly: microbe, parasite or virus in culture. The format is cell-based. The following applies: Punta Toro virus, Vero, read-out: Antiviral activity EC50 Punta Toro virus.
For series [5], the system named is Coxsackie virus B4. Nature of the series: microbe, parasite or virus in culture. It is filed as cell-based. To be noted: Enterovirus B, B4, HeLa, read-out: Antiviral activity EC50 Coxsackie virus B4.
Series [6] deals with Herpes simplex virus-1 (KOS). Put plainly: microbe, parasite or virus in culture. The format is cell-based, herpes simplex virus type 1. The following applies: Human alphaherpesvirus 1, HEL, read-out: EC50 Herpes simplex virus-1 (KOS).
Series [7] has as its system Herpes simplex virus-1TK-KOS ACV^r. Nature of the series: microbe, parasite or virus in culture. The format is cell-based, herpes simplex virus type 1. The following applies: Human alphaherpesvirus 1, HEL, read-out: EC50 Herpes simplex virus-1TK-KOS ACV^r.
The subject of a further series is Feline herpes virus. Put plainly: Antiviral CPE assay, feline herpes virus in CRFK cells. To be noted: CRFK, read-out: EC50 Feline herpes virus. It is filed as cell-based.
Series [8] has as its system mouse-skin papillomas induced by DMBA and TPA. Nature of the series: Two-stage mouse-skin carcinogenesis test. It is filed as in vivo. The following applies: 85 nmol topical. In a few lines: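 Specific pathogen-free female ICR mice, 6 weeks old, about 30 g, 15 per group, kept at 24 ± 2 °C. Shaved backs were initiated with DMBA (100 μg, 390 nmol) in 0.1 ml acetone. One week later, TPA (1 μg, 1.7 nmol) in acetone was applied twice weekly. Test compound (85 nmol) in 0.1 ml acetone was applied topically 1 h before each TPA. Papillomas were scored weekly for 20 weeks as % mice bearing papillomas and mean papillomas per mouse.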

The subject of another series is Influenza B. Put plainly: Anti-influenza virus activity, influenza B in MDCK cells. It is filed as cell-based, influenza B virus B/Hong Kong/5/72. To be noted: Influenza B virus, MDCK.
In another series the test system is HeLa cell cultures. Put plainly: Cytotoxicity. The format is cell-based. In a few lines: as §1
Another series relates to MDCK cells. To be noted: microscopically detectable alteration of normal cell morphology.
Series [9] deals with Cytomegalovirus Davis strain. Put plainly: microbe, parasite or virus in culture. It is filed as cell-based. The following applies: Human betaherpesvirus 5, HEL, read-out: EC50 Cytomegalovirus Davis strain.
The subject of series [10] is Coxsackie virus B4. Nature of the series: microbe, parasite or virus in culture. It is filed as cell-based. The following applies: Enterovirus B, B4, Vero, read-out: Antiviral activity EC50 Coxsackie virus B4.
Where [11] appears, read: read-out: Antiviral EC50 Influenza B MTS.
Setting [12] is: read-out: Antiviral EC50 Influenza B Visual CPE score.

The source of these data is paper PMC7080202 (Medicinal Chemistry Research, 2013).

Like-named read-outs stand apart in the source and are kept apart here. A value given as a limit tells only on which side of the number the result lay.

What is called EC50 is the concentration at which the effect is half-maximal. With `O=C(N/N=C1\C(=O)Nc2ccc(Cl)cc21)N/N=C1\C(=O)Nc2ccc(Cl)cc21` [6b, 1,3-Bis({[(3Z)-5-chloro-2-oxo-2,3-dihydro-1H-indol-3-ylidene]amino})urea], the half-maximal effective concentration (EC50) in the series on Vaccinia virus is > 100 µM; with Reovirus-1 it was > 20 µM; in series [2] it was > 100 µM; in the series with Para-influenza-3 virus it was > 20 µM; with Sindbis virus, > 20 µM; in series [4], > 100 µM. Besides, the EC50 was > 20 µM in the series with Punta Toro virus; > 100 µM in the series with Coxsackie virus B4 [5]; > 100 µM in series [6]; > 100 µM in [7]; 19.7 µM in the series on Feline herpes virus; > 100 µM in the series on Influenza B (setting [11]). The figures for the EC50 (with Influenza B (setting [12]); in [9]; in the series on Coxsackie virus B4 [10]) were > 100 µM, > 20 µM and > 20 µM, respectively. Also, the Minimum cytotoxic concentration is 100 µM in series [1], 100 µM with Vero cell cultures, >100 µM in [3] and >100 µM in the series on HeLa cell cultures. In “in vitro”, the CC50 was > 100 µM. Also, in [8], the “chemoprevention / anti-tumor promoting activity (in words)” value is given as “moderate protection”. In addition, the papillomas/mouse was 1.2 papillomas/mouse in series [8] (10 weeks of promotion), 3.9 papillomas/mouse in [8] (15 weeks of promotion) and 6.1 papillomas/mouse in series [8] (week 20). Also, the “percentage of papillomas (mice with papillomas)” value in [8] (after week 17) is 100%. Further, in the series with MDCK cells, the “Cytotoxicity Minimum cytotoxic concentration” value is reported as >100.

As to `NC(=O)c1ncn([C@@H]2O[C@H](CO)[C@@H](O)[C@H]2O)n1` [Ribavirin, reference compound], the Minimum cytotoxic concentration in the series with Vero cell cultures and with HeLa cell cultures was >250 µM throughout. Also, the EC50 was > 250 µM with Sindbis virus; 112 µM in the series with Coxsackie virus B4 [5]; 2.45 ± 0.25 µM with Influenza B (setting [11]); 2.4 ± 1.6 µM with Influenza B (setting [12]); 250 µM with Coxsackie virus B4 [10]. Besides, in the series on MDCK cells, the “Cytotoxicity Minimum cytotoxic concentration” value was >100.

For `Nc1nc(O)c2ncn(COC(CO)CO)c2n1` [Ganciclovir, reference compound], the concentration for a half-maximal effect (EC50) with Vaccinia virus is > 100 µM; in series [2] it was > 100 µM; in [4], 0.01 µM; in series [6], 0.02 µM; in series [7] it was 4 µM; in the series with Feline herpes virus it was 1.4 µM. For the same compound, in series [9], the EC50 was 5.5 ± 2.36 µM. Further, the Minimum cytotoxic concentration in series [1] was >350 µM; in series [3], >100 µM.

On to `NC12CC3CC(CC(C3)C1)C2` [Amantadine, reference compound], for which the CC50 in the series “in vitro” is > 200 µM. The EC50 with Influenza B (setting [11]) and in the series on Influenza B (setting [12]) was > 200 µM each time. Besides, the “Cytotoxicity Minimum cytotoxic concentration” value in the series with MDCK cells is >200.

As to `Nc1nc2c(ncn2COCCO)c(=O)[nH]1` [Acyclovir, reference compound], the EC50 with Vaccinia virus is > 250 µM; in series [2], > 250 µM; in series [4], 0.2 µM; in series [6], 0.4 µM; in [7], 22 µM.

With `CCC(CC)O[C@@H]1C=C(C(=O)O)C[C@H](N)[C@H]1NC(C)=O` [Oseltamivir carboxylate, reference compound], the CC50 in the series “in vitro” was > 100 µM. For the same compound, the results for the EC50 with Influenza B (setting [11]) and in the series on Influenza B (setting [12]) were 2.5 ± 0.7 µM and 6.7 ± 5.3 µM, respectively. Further, the “Cytotoxicity Minimum cytotoxic concentration” value in the series with MDCK cells is >100.

In the case of `Nc1ccn(C[C@@H](CO)OCP(=O)(O)O)c(=O)n1` [Cidofovir, reference compound], the EC50 in the series on Vaccinia virus is 22 µM; in series [2] it was > 250 µM; in series [4], 1 µM; in series [6], 2 µM; in [7], 0.9 µM; in series [9], 0.78 ± 0.49 µM. Further, the Minimum cytotoxic concentration in series [1] is >300 µM.

On to `O=c1[nH]c(=O)n([C@H]2C[C@H](O)[C@@H](CO)O2)cc1/C=C/Br` [Brivudin, reference compound], for which the EC50 is 4 µM with Vaccinia virus; > 250 µM in series [2]; 112 µM in [4]; 0.04 µM in series [6]; 50 µM in series [7]. Also, the Minimum cytotoxic concentration in series [1] is >300 µM.

In the case of `O=C(N/N=C1\C(=O)Nc2ccccc21)N/N=C1\C(=O)Nc2ccccc21` [6a, 1,3-Bis({[(3Z)-2-oxo-2,3-dihydro-1H-indol-3-ylidene]amino})urea], the EC50 (in the series with Vaccinia virus; in series [2]; in series [4]; with Coxsackie virus B4 [5]; in series [6]; in [7]) was > 100 µM each time. The EC50 (with Feline herpes virus; in the series with Influenza B (setting [11]); with Influenza B (setting [12]); in series [9]) was > 100 µM each time. Moreover, the Minimum cytotoxic concentration in [1] was ≥100 µM; in the series with Vero cell cultures it was 100 µM; in series [3] it was >100 µM; in the series on HeLa cell cultures, >100 µM. For the same compound, the CC50 in “in vitro” is > 100 µM. In the series on MDCK cells, the “Cytotoxicity Minimum cytotoxic concentration” value is >100.

Turning to `Nc1ncnc2c1ncn2C[C@H](O)CO` [(S)-DHPA, reference compound], the EC50 in the series with Reovirus-1, with Para-influenza-3 virus, with Sindbis virus, with Punta Toro virus, in the series on Coxsackie virus B4 [5] and in the series with Coxsackie virus B4 [10] was > 250 µM in each case. Besides, the Minimum cytotoxic concentration in the series with Vero cell cultures and in the series on HeLa cell cultures was >250 µM each time.

On to `CC(N)C12CC3CC(CC(C3)C1)C2` (stereo not shown) [Rimantadine, reference compound], for which the CC50 in the series “in vitro” was > 200 µM. Moreover, the EC50 with Influenza B (setting [11]) and in the series with Influenza B (setting [12]) was > 200 µM in each case. In the series on MDCK cells, the “Cytotoxicity Minimum cytotoxic concentration” value was >200.

As to `O=C1/C(=N\NC(=S)NN=Cc2ccccc2)c2ccccc2N1Cc1ccccc1` [4g, 3-{[(3Z)-1-benzyl-2-oxo-2,3-dihydro-1H-indol-3-ylidene]amino}-1-[(phenylmethylidene)amino]thiourea], the EC50 (in the series with Vaccinia virus; in the series on Reovirus-1; in series [2]; in the series with Para-influenza-3 virus; with Sindbis virus; in series [4]) was > 100 µM throughout. Further, the EC50 is > 100 µM with Punta Toro virus; > 20 µM in the series with Coxsackie virus B4 [5]; > 100 µM in [6]; > 100 µM in series [7]; > 100 µM in the series on Feline herpes virus; > 100 µM in the series on Influenza B (setting [11]). Besides, the EC50 (with Influenza B (setting [12]); in series [9]; in the series on Coxsackie virus B4 [10]) was > 100 µM throughout. In addition, the Minimum cytotoxic concentration in [1] is ≥100 µM; in the series on Vero cell cultures, >100 µM; in series [3], ≥100 µM; in the series on HeLa cell cultures it was 100 µM. Besides, the CC50 in “in vitro” was > 100 µM. For the same compound, the “Cytotoxicity Minimum cytotoxic concentration” value in the series on MDCK cells is on record as >100.
